An excerpt weighted towards active compounds, which were near 0.75% of everything screened.
MDM2 E3 inh = inhibitors of human Mdm2 E3 ubiquitin ligase. hit rate 0.11% among 210,000. Q00987. cell-based MDM2 ubiquitination luciferase reporter, 2 h; 0 = plate control, 100 = twice control, blank-subtracted. signal enhancement, % at 5 µM;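 active = signal enhancement of 30% or more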;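 also: luminescence tracks abundance of the self-degrading MDM2-luciferase fusion protein; higher signal means inhibition of MDM2 E3 ligase activity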
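system = mammalian cells stably expressing self-ubiquitinating, self-degrading MDM2 E3–luciferase fusion | quantity = 2000 cells per well seeded | incubation = 4 h cell settling then 2 h compound exposure, 37 °C | signal = SteadyLite luminescence, 15 min reagent step | benchmarks = plate control and blank wells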
p47phox inh = p47phox (human) inhibition; P14598; p47phox/p22phox peptide binding, fluorescence polarization, 2 h; inhibition, % at 24.7 µM; hit rate 0.53% among 220,000; AID 1274;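 active = inhibition above about 30%, limit read from the data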;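 also: 0% = p47phox with labelled peptide and 100% = labelled peptide alone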
Target sequence (P14598 whole entry, looked up): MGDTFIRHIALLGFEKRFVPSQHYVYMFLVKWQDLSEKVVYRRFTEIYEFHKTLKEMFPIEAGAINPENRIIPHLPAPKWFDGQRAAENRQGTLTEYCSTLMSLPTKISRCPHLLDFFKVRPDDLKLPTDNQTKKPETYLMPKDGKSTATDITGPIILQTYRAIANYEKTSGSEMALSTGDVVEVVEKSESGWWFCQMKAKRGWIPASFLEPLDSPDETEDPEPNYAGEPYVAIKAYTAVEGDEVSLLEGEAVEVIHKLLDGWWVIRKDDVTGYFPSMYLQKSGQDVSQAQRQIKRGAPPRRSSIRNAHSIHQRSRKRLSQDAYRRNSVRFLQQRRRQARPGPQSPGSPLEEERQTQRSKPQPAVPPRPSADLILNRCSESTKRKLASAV
Rad51 HR inh = blocks human Rad51 in homologous recombination; Q06609; hRad51 DNA strand exchange, fluorescence dequenching; inhibition, % at 10 µM; hit rate 0.085% among 200,000;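 active = inhibition above 40% at the single screening dose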;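 also: 0% = DMSO control wells and 100% = blanks with heterologous ssDNA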
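Test system – preformed human Rad51 ssDNA filaments · Reagent – Donor/quencher-labelled 47-bp dsDNA substrate · Incubation – 37 °C 15-min filament assembly, 30-min compound preincubation, 15-min exchange · Signal – FRET fluorescence dequenching, excitation 485 nm, emission 520 nm · Read-out – percent inhibition from fluorescence, normalised to plate control and blank means · Benchmarks – plate control and blank wells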
Tb hexokinase = T. brucei hexokinase 1 inhibition; recombinant TbHK1, G6PDH-coupled NADH A340; inhibition, % at 10 µM; hit rate 0.11% among 220,000;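 active = inhibition of 50% or more in the single-dose primary screen; inactive = inhibition below 50%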
* marks the source's active call; other numbers are inactive results; i = inactive; . = no result shown; ! = not active in a repeat.

SMILES	MDM2 E3 inh	p47phox inh	Rad51 HR inh	Tb hexokinase
COc1cccc(-c2cc(C(=O)NCCCn3ccnc3)no2)c1	-7	-10	-3	-5
O=C(NC1CCCCC1)c1cc([N+](=O)[O-])ccc1N1CCCCC1	-15	-4	118*	-4
CCOC(=O)c1c(CSc2nc(C)cc(C)c2C#N)n(C)c2cc(Br)c(OC(C)=O)cc12	-4	-12	.	9
COc1ccc(C)cc1S(=O)(=O)N(C)CC(=O)NC1CCCCCC1	-12	-1	11	-1
COc1cc(N=Nc2cccc(S(N)(=O)=O)c2)c2ccccc2c1N	-26	-79	-29	-6
CC(=O)Nc1ccc(S(=O)(=O)N2CCN=C2SCc2cccnc2)cc1	32*	-4	-1	-3
CCCN1CCN(C(=O)Cn2cnc3ccc(S(=O)(=O)N4CCC(C)CC4)cc3c2=O)CC1	2	-1	-11	0
O=C(c1cccc([N+](=O)[O-])c1)N1CCN(c2n[nH]c(=O)[nH]c2=O)CC1	.	-18	11	-13
Cc1ccc(OC(=O)c2sc(Cl)nc2C)cc1C	-17	-3	1	-5
Cc1cc(NC(=O)c2coc(=O)c(Br)c2)ccc1C(C)C	-55	37*	6	-1
CC(C)CN1C(=O)c2ccc(C(=O)Nc3ccncc3)cc2C1=O	-12	-10	-5	-7
Cc1ccc(Nc2nnc(SCC3CCCCO3)s2)cc1 (stereo not drawn)	848*	5	1	-2
C(=N\n1cnnc1)/c1ccc(N2CCOCC2)cc1	-1	-18	-10	-30
Nc1ccc2oc(-c3ccccc3Cl)cc(=O)c2c1O	.	4	-4	0
COc1ccc(C2C(C#N)=C(N)Oc3cc4c(cc32)OCO4)cc1 (stereo not drawn)	-7	64*	-7	4
O=C(NC1CCCC1)C1CCC(=O)N1C1CCCCC1 (stereo not drawn)	-8	0	45*	-2
CCCCCCNC(=O)N[C@H](C(=O)NCCC[C@H]1CN2C(=NC[C@H]2C)N1CCC(c1ccccc1)c1ccccc1)C(C)O (stereo partly drawn)	17	87*	.	49
CCCCCCCCCCCCCCCC[n+]1cccc2ccccc21	-25	101*	-1	55*
COc1cc(/C=C2/C(C)=C(C#N)c3nc(N)c(C#N)c(C)c32)ccc1OCC(=O)O	-11	-4	-29	-34
N#CC(C#N)=C1C=C2C=C(N3CCCCC3)CCC2CC1 (stereo not drawn)	-6	113*	i	1
O=C(/C=C/c1cccc([N+](=O)[O-])c1)n1cnc2ccccc21	49*	-8	25	-5
O=c1/c(=C/c2ccccn2)sc2nc3ccccc3n12	-68	0	.	1
Clc1ccccc1-c1nc2nc3ccccc3nc2n1-c1ccc2c(c1)OCO2	9	174*	0	-22
Cc1ccc(P(=O)(O)c2ccc(C)cc2)cc1	-9	65*	-38	6
O=C(Nc1ccc(N2CCCCC2)cc1)c1cccnc1Cl	-5	57*	-5	-9
SMILES	MDM2 E3 inh	p47phox inh	Rad51 HR inh	Tb hexokinase
COc1ccc(NC(=O)/C(C#N)=C\c2ccc(OCc3ccc(C(=O)O)cc3)c(OC)c2)cc1	30*	-23	5	-15
CCn1c(SCC(=O)Nc2nc(-c3ccc(C)cc3)cs2)nnc1-c1ccccc1	-14	-15	-3	-1
CCOc1ccc(CCN2C(=O)C(=O)N([C@H](CCCN(C)Cc3ccccc3)CNCc3ccccc3)C[C@@H]2C(C)C)cc1	-15	-9	2	9
O=C(NCc1cccnc1)c1cc(-c2ccccc2)on1	-1	7	14	2
COCOc1ccc(-c2oc3c(C/C=C(\C)CCC=C(C)C)ccc(O)c3c(=O)c2OCOC)c(OCOC)c1	.	.	-3	.
COc1cc(/C=C(\C#N)c2nc3ccccc3n2C)cc(OC)c1O	2	-45	-233	-4
CC[n+]1cc(-c2ccccc2)nc(N2CCOCC2)n1	-14	39*	0	-10
Cc1ccc(CNC(=O)CSCc2ccc(F)cc2)cc1	1	-9	46*	-4
COc1ccc(CC(NC(C)=O)C(=O)NC2CCN(C(=O)c3ccc([N+](=O)[O-])cc3)CC2)cc1OC (stereo not drawn)	.	-21	7	-1
COC(=O)c1ccc2c(c1O)C(=O)c1ccccc1C2=O	-21	19	-12	-9
O=C1C(Cl)=C(N2CCCCC2)C(=O)C(Cl)=C1c1cnc(N2CCCCC2)s1	72*	10	-4	-4
CCNC(=S)N/N=C1\C(=O)c2cccc3cccc1c23	-7	-18	-4	-32
Cn1cccc1Cc1nnc(SCC(N)=O)n1CCc1ccccc1	-26	89*	-7	-2
CCN1CCN(Cc2nc3c(c(=O)n(C)c(=O)n3C)n2C(C)C(C)=O)CC1 (stereo not drawn)	31*	9	-4	7
CSc1ccc(/C=C(/NC(=O)c2ccc(C)cc2)C(=O)Nc2cccc(F)c2)cc1	-12	67*	-13	-14
COCC(=O)N(C)c1nnc(-c2ccccn2)s1	-6	-5	9	-3
CC1=C(C#N)c2nc(N)c(C#N)c(C)c2/C1=C\c1ccc(-c2ccccc2C(=O)O)o1	-21	37*	7	-2
CC(=O)NC1(C(=O)O)CCCC1	-14	-10	5	-6
CN(C(=O)CSc1nnc(-c2ccncc2)n1-c1ccccc1)C1CCS(=O)(=O)C1 (stereo not drawn)	.	-11	48*	-4
N#CC(=C=[N-])c1nc2ccccc2nc1-[n+]1cccc(NC(=O)c2cccs2)c1	-10	48*	-2	16
Cc1cc2c(s1)c1cnn(CC(=O)NCCc3ccccc3)c(=O)c1n2C	6	30*	7	3
Cc1ccc(S(=O)(=O)Oc2ccc(/C=C(/NC(=O)c3ccccc3)C(=O)NC(C)C(=O)O)cc2)cc1 (stereo not drawn)	-10	7	.	-2
O=C(NCCN1C(=O)S/C(=C/c2cccnc2)C1=O)C1CC(=O)N(Cc2ccccc2)C1 (stereo not drawn)	0	14	2	-26
CC(C)(C)N1OC2CC1c1nc3ccccc3n1C2 (stereo not drawn)	-9	50*	2	-2
COc1ccc(/C=C(/C#N)C(=O)Nc2cc(C)ccc2C)cc1C(=O)O	-38	163*	.	-41
COc1ccc(-n2cnnc2SCC(=O)Nc2cc(C)on2)cc1	-4	-4	44*	-3
O=C1c2ccccc2C(=O)c2c1cccc2N1CCCC1	4	5	-45	-6
Cc1ccc(P(C)(=O)c2ccc(C)cc2)cc1	16	-4	0	9
COc1cc2c(cc1OC)CN(C(=O)c1ccc(S(=O)(=O)N3CCCCC3)cc1)CC2	7	49*	-26	2
O=C(Cc1ccc(Cl)cc1Cl)NCC1(N2CCOCC2)CCCCC1	-18	-17	-1	-1

Source: PubChem BioAssay (several laboratories)
